This is an account of results in ChEMBL document CHEMBL1138351, “Small, potent, and selective diaryl phosphonate inhibitors for urokinase-type plasminogen activator with in vivo antimetastatic properties” (J Med Chem, 2007).

What is called pIC50 is the IC50 on a negative log10 scale, so that one unit is a factor of ten. One may read the inhibition as the drop in the measured response relative to a control, in per cent. Low values mean a weak effect, high ones a strong effect. Broadly, the pKi is the Ki on a negative log10 scale, so that one unit is a factor of ten.

Each structure is given as a SMILES string. pIC50, pKi: −log10 of the molar value. Calls of active or inactive are those of the source. The calls are words filed in the database; no cut-off is given here.

The target of assay [1] is T1, Urokinase-type plasminogen activator (Homo sapiens, UniProt P00749).
Assay [2] is filed under the species Homo sapiens. Description: Selectivity index, ratio of IC50 for human plasmin to IC50 for human uPA. In a few lines:
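Selectivity index is IC50(plasmin)/IC50(uPA). Plasmin: human plasma-derived, about 5 mU, 580 µM S-2366, Tris pH 7.4. uPA: human, about 1 mU, 250 µM S-2444, 50 mM Tris pH 8.8. Both had 15 min preincubation at 37 °C, 405 nm initial rates in duplicate, and a four-parameter logistic fit.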

Assay [3] is filed under the species Homo sapiens. The assay can be described thus: Selectivity index, ratio of IC50 for human recombinant tPA to IC50 for human uPA.
The species named for assay [4] is Homo sapiens. The assay can be described thus: Selectivity index, ratio of IC50 for human thrombin to IC50 for human uPA. In a few lines: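 Selectivity index is IC50(thrombin)/IC50(uPA). Thrombin: human plasma-derived, about 5 mU, 580 µM S-2366, Tris pH 8.3. uPA: human, about 1 mU, 250 µM S-2444, 50 mM Tris pH 8.8. Both had 15 min preincubation at 37 °C, 405 nm initial rates in duplicate, and a four-parameter logistic fit.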

For assay [5], the species on record is Homo sapiens. The assay can be described thus: Selectivity index, ratio of IC50 for human factor 10a to IC50 for human uPA.
Assay [6] deals with T2, Prothrombin (Homo sapiens, UniProt P00734). Description: Inhibition of human thrombin. An outline of the steps: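 Human plasma thrombin was assayed at 37 °C in Tris pH 8.3. […] Initial rate was read at 405 nm, in duplicate. IC50 was obtained from a four-parameter logistic fit.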
Assay [7] addresses T3, Coagulation factor X (Homo sapiens, UniProt P00742). Description: Inhibition of factor 10a. In a few lines:
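Human factor Xa (FX activated with Russell's viper venom) at about 5 mU was preincubated with inhibitor (0–250 µM final) for 15 min at 37 °C. […] IC50 came from a four-parameter logistic fit.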

The target in assay [8] is T2, Prothrombin. The assay can be described thus: Inhibition of human thrombin at 250 uM. An outline of the steps: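 Human plasma thrombin was assayed at 37 °C in Tris pH 8.3. IC50 was obtained from a four-parameter logistic fit.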
Assay [9] addresses T3, Coagulation factor X. Description: Inhibition of factor 10a at 62 uM.
Assay [10] concerns the target T2, Prothrombin. Description: Inhibition of thrombin at 100 uM.
Assay [11] deals with Tissue-type plasminogen activator (Homo sapiens, UniProt P00750). The assay can be described thus: Inhibition of human recombinant tPA.
Chain of Tissue-type plasminogen activator (P00750 whole entry): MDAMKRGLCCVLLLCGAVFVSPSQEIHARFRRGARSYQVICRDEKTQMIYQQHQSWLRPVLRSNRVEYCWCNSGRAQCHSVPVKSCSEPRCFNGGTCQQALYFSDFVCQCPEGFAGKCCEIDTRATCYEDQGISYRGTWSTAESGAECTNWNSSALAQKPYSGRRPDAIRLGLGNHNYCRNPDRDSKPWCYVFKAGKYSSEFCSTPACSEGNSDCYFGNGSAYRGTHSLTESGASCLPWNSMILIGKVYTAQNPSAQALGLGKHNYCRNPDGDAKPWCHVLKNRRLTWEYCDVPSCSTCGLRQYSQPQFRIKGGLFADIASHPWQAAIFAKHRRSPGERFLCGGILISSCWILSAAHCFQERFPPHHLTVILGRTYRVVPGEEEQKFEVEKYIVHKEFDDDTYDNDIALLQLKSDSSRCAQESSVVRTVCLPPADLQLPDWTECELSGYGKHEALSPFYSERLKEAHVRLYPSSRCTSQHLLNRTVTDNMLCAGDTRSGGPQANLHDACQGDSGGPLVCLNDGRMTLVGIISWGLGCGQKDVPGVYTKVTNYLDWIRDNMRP
The next assay addresses Plasminogen (Homo sapiens, UniProt P00747). Description: Inhibition of human plasmin. In a few lines:
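Plasmin from human plasma at about 5 mU was preincubated with inhibitor (0–250 µM final) for 15 min at 37 °C. Substrate was S-2366 at 580 µM in Tris pH 7.4. Initial rate was read at 405 nm, in duplicate. IC50 came from a four-parameter logistic fit.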

The target in assay [12] is T1, Urokinase-type plasminogen activator. This is another data set of the same source.
Assay [13] deals with T3, Coagulation factor X. Description: Inhibition of factor 10a at 250 uM.

T3 sequence (P00742 41-179 limits assumed): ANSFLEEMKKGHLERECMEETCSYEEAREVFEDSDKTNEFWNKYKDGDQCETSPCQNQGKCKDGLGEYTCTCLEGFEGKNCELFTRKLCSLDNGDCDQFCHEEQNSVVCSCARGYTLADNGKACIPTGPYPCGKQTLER
T3 sequence (P00742 235-488 limits assumed): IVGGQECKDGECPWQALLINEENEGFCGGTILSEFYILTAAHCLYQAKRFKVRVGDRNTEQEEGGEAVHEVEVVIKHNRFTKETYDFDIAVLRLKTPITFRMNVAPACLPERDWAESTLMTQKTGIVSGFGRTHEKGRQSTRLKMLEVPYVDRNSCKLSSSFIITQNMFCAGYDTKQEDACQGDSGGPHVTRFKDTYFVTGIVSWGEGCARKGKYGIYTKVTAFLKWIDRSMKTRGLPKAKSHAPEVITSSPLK
Chain of Plasminogen (P00747 97-580 limits assumed): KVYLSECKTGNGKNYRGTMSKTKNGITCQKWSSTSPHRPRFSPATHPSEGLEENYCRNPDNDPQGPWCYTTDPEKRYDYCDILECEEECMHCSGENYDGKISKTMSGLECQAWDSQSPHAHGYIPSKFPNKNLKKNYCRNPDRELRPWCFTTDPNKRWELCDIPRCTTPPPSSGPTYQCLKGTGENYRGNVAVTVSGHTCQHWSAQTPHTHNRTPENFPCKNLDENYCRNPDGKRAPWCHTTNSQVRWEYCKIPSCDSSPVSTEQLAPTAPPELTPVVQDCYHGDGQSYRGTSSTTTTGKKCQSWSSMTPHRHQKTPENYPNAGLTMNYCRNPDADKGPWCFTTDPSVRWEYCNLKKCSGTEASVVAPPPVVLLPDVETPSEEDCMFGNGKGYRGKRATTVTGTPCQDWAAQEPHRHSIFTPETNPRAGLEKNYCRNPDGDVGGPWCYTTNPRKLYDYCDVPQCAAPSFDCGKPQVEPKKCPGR
Chain of Plasminogen (P00747 581-810 limits assumed): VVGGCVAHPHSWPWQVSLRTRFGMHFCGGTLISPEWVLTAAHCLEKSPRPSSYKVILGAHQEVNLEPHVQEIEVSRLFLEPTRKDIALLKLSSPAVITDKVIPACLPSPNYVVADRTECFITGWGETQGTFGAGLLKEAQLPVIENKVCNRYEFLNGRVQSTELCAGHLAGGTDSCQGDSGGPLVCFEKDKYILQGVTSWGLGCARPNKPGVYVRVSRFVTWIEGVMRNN

For the molecule `N=C(N)Nc1ccc(CC(NC(=O)OCc2ccccc2)P(=O)(Oc2ccccc2)Oc2ccccc2)cc1` (stereo not drawn), the Kapp in [1] was 42000 M⁻¹ s⁻¹.
With `CC(=O)Nc1ccc(OP(=O)(Oc2ccc(NC(C)=O)cc2)C(Cc2ccc(NC(=N)N)cc2)NC(=O)OCc2ccccc2)cc1` (stereo not drawn), the Ratio IC50 is 200 in the assay listed under Homo sapiens [2], 1700 in the assay filed under Homo sapiens [3], 90 in the assay listed under Homo sapiens [4] and 23000 in the assay listed under Homo sapiens [5]. The same molecule had a Kapp in assay [1] of 80000 M⁻¹ s⁻¹.
`CS(=O)(=O)NC(Cc1ccc(NC(=N)N)cc1)P(=O)(Oc1ccccc1)Oc1ccccc1` (stereo not drawn): the pIC50 on Prothrombin [6] was 3.90; against Coagulation factor X [7] it was 3.60. Moreover, the Kapp in [1] was 140000 M⁻¹ s⁻¹.
With `N=C(N)c1ccc(CCC(NC(=O)OCc2ccccc2)P(=O)(Oc2ccccc2)Oc2ccccc2)cc1` (stereo not drawn), the Ratio IC50 in the assay listed under Homo sapiens [2] stood at 7; in the assay filed under Homo sapiens [3], 70; in the assay filed under Homo sapiens [4], 20; in the assay listed under Homo sapiens [5], 15. Further, in [1], the Kapp came to 140 M⁻¹ s⁻¹.
As for `N=C(N)c1ccc(C(NC(=O)OCc2ccccc2)P(=O)(Oc2ccccc2)Oc2ccccc2)cc1` (stereo not drawn), in assay [1], the Kapp was found to be 43 M⁻¹ s⁻¹.
In the case of `CCOC(=O)NC(Cc1ccc(NC(=N)N)cc1)P(=O)(Oc1ccccc1)Oc1ccccc1` (stereo not drawn), in assay [1], the Kapp turned out to be 40000 M⁻¹ s⁻¹.
Take `N=C(N)Nc1ccc(CC(NS(=O)(=O)c2cccc3ccccc23)P(=O)(Oc2ccccc2)Oc2ccccc2)cc1` (stereo not drawn): the Kapp in assay [1] turned out to be 7300 M⁻¹ s⁻¹.
`N=C(N)Nc1ccc(CC(NC(=O)c2ccccc2)P(=O)(Oc2ccccc2)Oc2ccccc2)cc1` (stereo not drawn) showed a Kapp in assay [1] of 2400 M⁻¹ s⁻¹.
Turning to `CC(C)c1cc(C(C)C)c(S(=O)(=O)NC(Cc2ccc(NC(=N)N)cc2)P(=O)(Oc2ccccc2)Oc2ccccc2)c(C(C)C)c1` (stereo not drawn), the Ratio IC50 in the assay filed under Homo sapiens [2] is 500; in the assay listed under Homo sapiens [3], 60; in the assay listed under Homo sapiens [5], 80. The molecule further returned an inhibition against Prothrombin [8] of 60%. In addition, the Kapp in assay [1] stood at 1600 M⁻¹ s⁻¹.
Consider `N=C(N)Nc1ccc(CC(NS(=O)(=O)Cc2ccccc2)P(=O)(Oc2ccccc2)Oc2ccccc2)cc1` (stereo not drawn), for which, at Coagulation factor X [9], the inhibition came to 59%. In addition, in assay [1], the Kapp was determined as 19000 M⁻¹ s⁻¹.
For the molecule `C[C@H](NC(=O)[C@@H](CO)NS(=O)(=O)Cc1ccccc1)C(=O)NCc1ccc(NC(=N)N)cc1`, the result at Prothrombin [10] was inactive. The pKi is < 5.60 in [11], 4.40 on Plasminogen and 7.80 in assay [12].
Turning to `C[C@H](NC(=O)[C@@H](CO)NS(=O)(=O)Cc1ccccc1)C(=O)NC(Cc1ccc(NC(=N)N)cc1)P(=O)(Oc1ccccc1)Oc1ccccc1` (stereo partly drawn), the pIC50 against Coagulation factor X [7] is 4.47; in assay [12], 8.40.
Molecule `CC(=O)NC(Cc1ccc(NC(=N)N)cc1)P(=O)(Oc1ccccc1)Oc1ccccc1` (stereo not drawn) had a pIC50 in assay [12] of 8.14. For the same molecule, in assay [1], the Kapp was found to be 1.4e+06 M⁻¹ s⁻¹.
`N=C(N)c1ccc(CC(NC(=O)OCc2ccccc2)P(=O)(Oc2ccccc2)Oc2ccccc2)cc1` (stereo not drawn): the inhibition at Coagulation factor X [13] amounted to 65%. For the same molecule, the Kapp in assay [1] was determined as 2000 M⁻¹ s⁻¹.
As for `N=C(N)Nc1ccc(CNC(=O)OCc2ccccc2)cc1`, the pKi (in assay [11]; at Plasminogen; at Prothrombin [6]; on Coagulation factor X [7]) was < 3.00 throughout.
`N=C(N)NCCCC(NC(=O)OCc1ccccc1)P(=O)(Oc1ccccc1)Oc1ccccc1` (stereo not drawn): the Ratio IC50 in the assay listed under Homo sapiens [2] worked out at 35; in the assay filed under Homo sapiens [3], 50; in the assay filed under Homo sapiens [4], 0.9. In addition, the pIC50 in assay [11] was 4.36; on Plasminogen, 4.52; against Prothrombin [6], 6.11; in [12], 6.08. Also, the inhibition on Coagulation factor X [13] came out at 70%. Besides, in assay [1], the Kapp was 100 M⁻¹ s⁻¹.
`CC(=O)Nc1ccc(OP(=O)(Oc2ccc(NC(C)=O)cc2)C(Cc2ccc(NC(=N)N)cc2)NS(C)(=O)=O)cc1` (stereo not drawn): the results for the Ratio IC50 in the assay filed under Homo sapiens [2], in the assay filed under Homo sapiens [3] and in the assay listed under Homo sapiens [4] were 550, 1000 and 700, respectively. At Coagulation factor X [13], this molecule yielded an inhibition of 55%. This molecule also had a Kapp in assay [1] of 210000 M⁻¹ s⁻¹.
